Data: ChEMBL document CHEMBL2390926, “Identification of novel FLT3 kinase inhibitors” (Eur J Med Chem, 2013)
Activity calls are given as the source filed them. The calls are words filed in the database; no cut-off is given here.

Columns and labels:
BaF3 = test: Cytotoxicity against mouse BA/F3 cells transfected with FLT3-ITD at 1 uM after 24 hrs by plate reader analysis; assay type: functional, cell-based
KG-1 = test: Cytotoxicity against human KG1 cells after 72 hrs by plate reader analysis; assay type: functional, cell-based; conditions: KG-1, 72 h
HEL = test: Cytotoxicity against human HEL cells after 72 hrs by plate reader analysis; assay type: functional, cell-based
EOL1 = test: Cytotoxicity against human EOL-1 cells after 72 hrs by plate reader analysis; assay type: functional, cell-based; conditions: EOL1, 72 h
[1] = Cytotoxicity against mouse BA/F3 cells transfected with FLT3-ITD after 24 hrs by plate reader analysis; conditions: BaF3, 24 h
[2] = molecular target: T1, Tyrosine-protein kinase receptor TYRO3 (Homo sapiens) (UniProt Q06418); test: Inhibition of TYRO3 (unknown origin) transfected in mouse Ba/F3 cells at 1 uM after 24 hrs; assay type: cell-based; conditions: BaF3
T1 sequence (whole entry): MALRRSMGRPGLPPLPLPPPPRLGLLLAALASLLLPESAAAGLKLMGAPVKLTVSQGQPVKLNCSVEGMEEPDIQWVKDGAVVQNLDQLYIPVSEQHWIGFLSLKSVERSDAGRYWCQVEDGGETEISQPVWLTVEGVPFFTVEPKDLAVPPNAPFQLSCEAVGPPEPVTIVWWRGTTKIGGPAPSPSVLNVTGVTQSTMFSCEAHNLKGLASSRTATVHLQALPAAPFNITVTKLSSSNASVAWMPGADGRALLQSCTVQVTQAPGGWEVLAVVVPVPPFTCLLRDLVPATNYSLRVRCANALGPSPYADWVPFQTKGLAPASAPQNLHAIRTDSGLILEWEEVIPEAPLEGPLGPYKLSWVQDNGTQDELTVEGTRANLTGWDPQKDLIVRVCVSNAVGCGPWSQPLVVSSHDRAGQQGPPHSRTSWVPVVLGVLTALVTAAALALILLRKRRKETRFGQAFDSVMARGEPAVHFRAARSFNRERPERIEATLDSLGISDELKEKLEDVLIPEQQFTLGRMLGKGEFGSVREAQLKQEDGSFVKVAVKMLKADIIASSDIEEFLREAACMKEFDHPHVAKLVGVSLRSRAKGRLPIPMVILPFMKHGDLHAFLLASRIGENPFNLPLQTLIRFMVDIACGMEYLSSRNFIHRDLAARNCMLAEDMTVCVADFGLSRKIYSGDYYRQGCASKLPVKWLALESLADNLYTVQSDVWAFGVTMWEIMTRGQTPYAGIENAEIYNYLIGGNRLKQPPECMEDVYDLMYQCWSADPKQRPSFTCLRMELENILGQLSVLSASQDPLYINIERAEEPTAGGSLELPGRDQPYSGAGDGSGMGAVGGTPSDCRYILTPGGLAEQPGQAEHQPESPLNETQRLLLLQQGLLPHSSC

[3] = molecular target: Tyrosine-protein kinase SYK (Homo sapiens) (UniProt P43405); test: Inhibition of SYK (unknown origin) transfected in mouse Ba/F3 cells at 1 uM after 24 hrs; assay type: cell-based; conditions: BaF3
[4] = molecular target: Proto-oncogene tyrosine-protein kinase ROS (Homo sapiens) (UniProt P08922); test: Inhibition of ROS1 (unknown origin) transfected in mouse Ba/F3 cells at 1 uM after 24 hrs; assay type: cell-based; conditions: BaF3
Chain of Proto-oncogene tyrosine-protein kinase ROS (Homo sapiens) (P08922 whole entry): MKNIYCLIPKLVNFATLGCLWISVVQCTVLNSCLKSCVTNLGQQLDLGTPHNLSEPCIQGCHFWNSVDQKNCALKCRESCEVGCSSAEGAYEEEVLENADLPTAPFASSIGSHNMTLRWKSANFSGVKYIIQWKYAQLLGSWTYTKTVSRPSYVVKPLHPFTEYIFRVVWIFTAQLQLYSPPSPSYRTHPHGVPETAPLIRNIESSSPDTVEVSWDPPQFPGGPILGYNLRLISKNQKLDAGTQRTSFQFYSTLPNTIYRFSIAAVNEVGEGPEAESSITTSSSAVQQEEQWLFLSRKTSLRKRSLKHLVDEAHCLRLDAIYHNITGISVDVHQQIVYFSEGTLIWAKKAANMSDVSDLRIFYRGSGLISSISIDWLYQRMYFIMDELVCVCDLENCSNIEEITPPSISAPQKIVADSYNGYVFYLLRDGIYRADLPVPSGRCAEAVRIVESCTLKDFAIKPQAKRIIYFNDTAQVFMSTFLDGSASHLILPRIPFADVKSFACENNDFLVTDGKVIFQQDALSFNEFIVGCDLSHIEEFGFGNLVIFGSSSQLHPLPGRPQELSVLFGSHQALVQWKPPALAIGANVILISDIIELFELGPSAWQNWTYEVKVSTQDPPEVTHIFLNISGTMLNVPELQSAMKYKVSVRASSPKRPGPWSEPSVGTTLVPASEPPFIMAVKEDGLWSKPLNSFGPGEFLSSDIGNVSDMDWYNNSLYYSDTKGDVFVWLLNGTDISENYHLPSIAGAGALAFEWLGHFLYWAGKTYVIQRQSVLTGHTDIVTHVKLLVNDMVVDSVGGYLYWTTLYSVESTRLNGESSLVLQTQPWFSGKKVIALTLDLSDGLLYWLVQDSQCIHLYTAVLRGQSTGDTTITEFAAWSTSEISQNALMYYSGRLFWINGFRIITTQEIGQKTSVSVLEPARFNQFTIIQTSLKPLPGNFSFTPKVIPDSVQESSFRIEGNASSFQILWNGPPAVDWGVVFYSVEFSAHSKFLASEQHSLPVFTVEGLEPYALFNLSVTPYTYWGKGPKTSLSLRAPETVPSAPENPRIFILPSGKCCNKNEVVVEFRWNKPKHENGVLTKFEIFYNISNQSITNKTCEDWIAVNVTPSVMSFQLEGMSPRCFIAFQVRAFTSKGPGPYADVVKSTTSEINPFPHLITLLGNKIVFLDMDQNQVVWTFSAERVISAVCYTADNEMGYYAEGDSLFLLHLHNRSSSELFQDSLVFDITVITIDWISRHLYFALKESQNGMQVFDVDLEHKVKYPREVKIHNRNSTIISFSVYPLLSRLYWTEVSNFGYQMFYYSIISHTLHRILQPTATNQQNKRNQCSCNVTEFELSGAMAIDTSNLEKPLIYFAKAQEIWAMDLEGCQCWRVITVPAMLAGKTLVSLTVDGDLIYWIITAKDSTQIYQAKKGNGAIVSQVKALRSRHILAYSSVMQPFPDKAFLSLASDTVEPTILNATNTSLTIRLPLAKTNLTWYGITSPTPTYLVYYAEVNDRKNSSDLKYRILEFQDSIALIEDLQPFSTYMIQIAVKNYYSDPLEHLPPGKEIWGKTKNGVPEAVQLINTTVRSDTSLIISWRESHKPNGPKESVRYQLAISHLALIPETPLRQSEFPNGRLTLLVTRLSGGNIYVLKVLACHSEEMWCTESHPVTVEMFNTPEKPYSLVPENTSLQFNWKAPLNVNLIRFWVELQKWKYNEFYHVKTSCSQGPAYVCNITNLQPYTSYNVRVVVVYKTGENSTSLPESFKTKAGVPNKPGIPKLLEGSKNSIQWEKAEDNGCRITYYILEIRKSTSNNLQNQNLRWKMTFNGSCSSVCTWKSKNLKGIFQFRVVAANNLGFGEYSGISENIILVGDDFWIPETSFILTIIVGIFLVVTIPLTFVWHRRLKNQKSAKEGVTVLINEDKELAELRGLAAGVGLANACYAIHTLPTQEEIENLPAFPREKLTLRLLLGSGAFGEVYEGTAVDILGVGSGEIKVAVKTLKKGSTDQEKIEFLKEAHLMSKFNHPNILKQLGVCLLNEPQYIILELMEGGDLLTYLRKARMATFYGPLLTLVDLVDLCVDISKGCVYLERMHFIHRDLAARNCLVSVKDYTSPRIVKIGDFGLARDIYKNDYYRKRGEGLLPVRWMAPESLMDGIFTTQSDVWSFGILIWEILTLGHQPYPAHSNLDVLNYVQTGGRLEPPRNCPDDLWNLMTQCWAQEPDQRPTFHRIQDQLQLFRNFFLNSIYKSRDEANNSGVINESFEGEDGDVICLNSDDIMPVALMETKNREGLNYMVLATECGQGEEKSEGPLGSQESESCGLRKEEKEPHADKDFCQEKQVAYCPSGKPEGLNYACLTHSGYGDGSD

[5] = molecular target: NT-3 growth factor receptor (Homo sapiens) (UniProt Q16288); test: Inhibition of NTRK3 (unknown origin) transfected in mouse Ba/F3 cells at 1 uM after 24 hrs; assay type: cell-based; conditions: BaF3
[6] = molecular target: T2, Tyrosine-protein kinase Mer (Homo sapiens) (UniProt Q12866); test: Inhibition of MERTK (unknown origin) transfected in mouse Ba/F3 cells at 1 uM after 24 hrs; assay type: cell-based; conditions: BaF3
T2 sequence (whole entry): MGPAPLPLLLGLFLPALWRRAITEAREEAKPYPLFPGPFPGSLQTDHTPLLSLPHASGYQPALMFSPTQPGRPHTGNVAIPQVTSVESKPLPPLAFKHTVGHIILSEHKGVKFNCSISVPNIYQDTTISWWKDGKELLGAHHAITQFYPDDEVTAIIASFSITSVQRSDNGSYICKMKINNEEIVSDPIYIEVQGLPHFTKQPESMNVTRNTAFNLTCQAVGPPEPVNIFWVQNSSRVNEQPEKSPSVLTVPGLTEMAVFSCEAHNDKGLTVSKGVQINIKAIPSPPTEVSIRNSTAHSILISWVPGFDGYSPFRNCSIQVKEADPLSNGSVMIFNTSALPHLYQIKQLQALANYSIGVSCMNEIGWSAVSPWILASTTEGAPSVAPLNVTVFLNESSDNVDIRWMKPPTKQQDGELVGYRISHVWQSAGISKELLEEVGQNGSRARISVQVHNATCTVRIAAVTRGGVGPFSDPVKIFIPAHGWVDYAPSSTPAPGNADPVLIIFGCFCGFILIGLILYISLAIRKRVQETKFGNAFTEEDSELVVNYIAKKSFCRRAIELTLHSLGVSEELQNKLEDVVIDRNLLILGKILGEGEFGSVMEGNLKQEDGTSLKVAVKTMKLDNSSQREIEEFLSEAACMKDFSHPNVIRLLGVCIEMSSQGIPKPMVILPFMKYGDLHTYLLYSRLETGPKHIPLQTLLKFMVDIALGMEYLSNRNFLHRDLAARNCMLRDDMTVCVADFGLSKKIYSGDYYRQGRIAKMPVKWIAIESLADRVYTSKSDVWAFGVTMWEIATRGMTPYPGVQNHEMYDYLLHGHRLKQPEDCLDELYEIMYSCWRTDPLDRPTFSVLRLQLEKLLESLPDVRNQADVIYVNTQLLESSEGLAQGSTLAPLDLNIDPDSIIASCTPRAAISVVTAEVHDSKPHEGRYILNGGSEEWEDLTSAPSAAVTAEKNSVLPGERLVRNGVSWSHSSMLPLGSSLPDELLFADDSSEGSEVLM

[7] = molecular target: Insulin-like growth factor 1 receptor (Homo sapiens) (UniProt P08069); test: Inhibition of IGF1R (unknown origin) transfected in mouse Ba/F3 cells at 1 uM after 24 hrs; assay type: cell-based; conditions: BaF3
How it was run: (§1)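 Kinase specificity panel: each Ba/F3 line transformed with one of 24 tyrosine kinases depends on that kinase to grow. Cells were given compound at 1 or 5 µM for 24 h, with DMSO as comparator. Percentage growth was read by ATP-lite luminescence and reported as mean ± SEM.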

[8] = molecular target: Vascular endothelial growth factor receptor 3 (Homo sapiens) (UniProt P35916); test: Inhibition of FLT4 (unknown origin) transfected in mouse Ba/F3 cells at 1 uM after 24 hrs; assay type: cell-based; conditions: BaF3; how it was run: as §1
[9] = molecular target: Ephrin type-A receptor 7 (Homo sapiens) (UniProt Q15375); test: Inhibition of EPHA7 (unknown origin) transfected in mouse Ba/F3 cells at 1 uM after 24 hrs; assay type: cell-based; conditions: BaF3; how it was run: as §1
Chain of Ephrin type-A receptor 7 (Homo sapiens) (Q15375 28-998 limits assumed): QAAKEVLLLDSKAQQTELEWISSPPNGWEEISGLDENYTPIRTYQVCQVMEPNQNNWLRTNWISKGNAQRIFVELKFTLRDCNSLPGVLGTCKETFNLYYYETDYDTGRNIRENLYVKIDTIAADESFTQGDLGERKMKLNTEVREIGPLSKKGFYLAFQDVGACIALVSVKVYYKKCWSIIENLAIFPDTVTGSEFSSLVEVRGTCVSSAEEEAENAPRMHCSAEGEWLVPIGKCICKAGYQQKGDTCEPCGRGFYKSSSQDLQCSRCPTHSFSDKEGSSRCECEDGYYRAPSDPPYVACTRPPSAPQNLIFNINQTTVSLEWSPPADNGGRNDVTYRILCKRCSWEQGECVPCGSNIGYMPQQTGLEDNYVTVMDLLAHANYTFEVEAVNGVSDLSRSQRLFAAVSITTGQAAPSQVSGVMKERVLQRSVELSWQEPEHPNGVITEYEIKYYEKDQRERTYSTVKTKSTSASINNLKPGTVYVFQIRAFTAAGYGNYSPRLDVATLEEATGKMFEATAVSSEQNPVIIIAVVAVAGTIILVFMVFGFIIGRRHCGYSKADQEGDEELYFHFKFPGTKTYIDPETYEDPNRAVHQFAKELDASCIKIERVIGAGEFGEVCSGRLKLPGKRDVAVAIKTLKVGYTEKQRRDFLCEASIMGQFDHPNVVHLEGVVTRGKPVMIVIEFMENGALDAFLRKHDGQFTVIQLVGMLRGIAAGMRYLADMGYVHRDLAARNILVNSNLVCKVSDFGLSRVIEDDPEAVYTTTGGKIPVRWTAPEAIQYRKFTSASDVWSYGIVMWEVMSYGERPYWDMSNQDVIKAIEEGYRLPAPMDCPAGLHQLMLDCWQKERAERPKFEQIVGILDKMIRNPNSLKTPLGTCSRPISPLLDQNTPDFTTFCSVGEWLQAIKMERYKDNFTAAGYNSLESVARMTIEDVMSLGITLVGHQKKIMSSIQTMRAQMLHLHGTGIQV

[10] = molecular target: Ephrin type-A receptor 2 (Homo sapiens) (UniProt P29317); test: Inhibition of EPHA2 (unknown origin) transfected in mouse Ba/F3 cells at 1 uM after 24 hrs; assay type: cell-based; conditions: BaF3; how it was run: as §1
[11] = molecular target: Epidermal growth factor receptor (Homo sapiens) (UniProt P00533); test: Inhibition of EGFR (unknown origin) transfected in mouse Ba/F3 cells at 1 uM after 24 hrs; assay type: cell-based; conditions: BaF3; how it was run: as §1
[12] = molecular target: Tyrosine-protein kinase ABL2 (Homo sapiens) (UniProt P42684); test: Inhibition of ABL2 (unknown origin) transfected in mouse Ba/F3 cells at 1 uM after 24 hrs; assay type: cell-based; conditions: BaF3; how it was run: as §1
Chain of Tyrosine-protein kinase ABL2 (Homo sapiens) (P42684 whole entry): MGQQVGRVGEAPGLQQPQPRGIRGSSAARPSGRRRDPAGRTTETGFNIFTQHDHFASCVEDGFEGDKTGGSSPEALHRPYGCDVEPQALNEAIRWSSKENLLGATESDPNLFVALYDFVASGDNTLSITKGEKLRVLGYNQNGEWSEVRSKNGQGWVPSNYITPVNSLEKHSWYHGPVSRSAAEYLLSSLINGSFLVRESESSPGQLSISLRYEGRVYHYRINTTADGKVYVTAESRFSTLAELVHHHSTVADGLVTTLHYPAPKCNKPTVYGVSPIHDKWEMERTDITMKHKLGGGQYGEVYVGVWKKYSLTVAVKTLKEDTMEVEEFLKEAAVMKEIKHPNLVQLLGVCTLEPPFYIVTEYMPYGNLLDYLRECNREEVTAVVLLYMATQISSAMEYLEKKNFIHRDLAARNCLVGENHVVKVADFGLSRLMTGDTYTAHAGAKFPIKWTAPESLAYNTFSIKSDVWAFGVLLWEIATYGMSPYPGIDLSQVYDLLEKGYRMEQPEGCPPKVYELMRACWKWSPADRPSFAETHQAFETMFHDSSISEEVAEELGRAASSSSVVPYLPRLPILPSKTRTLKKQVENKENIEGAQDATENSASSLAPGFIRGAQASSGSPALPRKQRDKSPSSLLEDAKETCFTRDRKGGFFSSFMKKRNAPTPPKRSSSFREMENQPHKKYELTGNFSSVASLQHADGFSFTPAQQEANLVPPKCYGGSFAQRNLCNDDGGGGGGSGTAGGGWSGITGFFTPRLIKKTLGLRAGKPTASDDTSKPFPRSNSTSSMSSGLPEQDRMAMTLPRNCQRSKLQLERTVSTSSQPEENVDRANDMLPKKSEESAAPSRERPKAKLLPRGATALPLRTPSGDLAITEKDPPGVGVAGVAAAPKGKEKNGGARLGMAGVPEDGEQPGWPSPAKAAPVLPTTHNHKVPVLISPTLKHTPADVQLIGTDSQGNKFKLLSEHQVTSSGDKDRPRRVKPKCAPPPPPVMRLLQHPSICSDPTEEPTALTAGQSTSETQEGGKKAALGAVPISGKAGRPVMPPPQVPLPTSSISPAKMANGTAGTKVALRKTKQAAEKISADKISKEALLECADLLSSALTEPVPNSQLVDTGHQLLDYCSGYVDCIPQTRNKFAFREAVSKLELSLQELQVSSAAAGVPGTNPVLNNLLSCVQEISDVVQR

SMILES | Activity (BaF3) | EC50 (KG-1) | EC50 (HEL) | EC50 (EOL1) | EC50 [1] | inhibition [2] | inhibition [3] | inhibition [4] | inhibition [5] | inhibition [6] | inhibition [7] | inhibition [8] | inhibition [9] | inhibition [10] | inhibition [11] | inhibition [12]
Cc1ccc(-n2cnc3cc(Nc4nnc(C)c5ccccc45)ccc32)cc1 | Active | 20 µM | 14 µM | 0.889 µM | 0.717 µM | – | – | – | – | – | – | – | – | – | – | –
COc1ccc(C(=O)Nc2cc(-c3ccccc3)[nH]n2)cc1 | Active | 15 µM | 47 µM | 0.066 µM | 0.036 µM | inactive | inactive | inactive | inactive | inactive | inactive | inactive | inactive | inactive | inactive | inactive
Cc1cccc(C(=O)Nc2cc(-c3ccc(F)cc3)n[nH]2)c1 | Active | 29 µM | 62 µM | 0.202 µM | 0.296 µM | inactive | inactive | inactive | inactive | inactive | inactive | inactive | inactive | inactive | inactive | inactive
Fc1ccc(-c2n[nH]cc2-c2ccncc2)cc1Cl | Active | 24 µM | 1000 µM | 0.382 µM | 0.405 µM | – | – | – | – | – | – | – | – | – | – | –
Cc1ccc(-c2cc(NC(=O)c3ccc(F)cc3)[nH]n2)cc1 | Active | 28 µM | 1000 µM | 0.502 µM | 0.138 µM | inactive | inactive | inactive | inactive | inactive | inactive | inactive | inactive | inactive | inactive | inactive
